Experimental findings from ChEMBL document CHEMBL3616405 (J Med Chem, 2015) are described below.

Some results are limits rather than exact numbers.

A word on the Tmax: it is the time from dosing to the highest level. Broadly, the MRT is a mean duration of stay, worked out from the concentration-time curve. The term IC50 denotes the midpoint of a concentration-inhibition curve. Usually clearance stands for the rate of elimination divided by the concentration. The low end stands for inefficient removal, the high end for efficient removal. In general, half-life refers to how long it takes for the measured level to halve. A high value points to slow loss. As a reminder, the bioavailability is the share of a dose that reaches the circulation, judged against a reference dose that is usually intravenous. Read a high bioavailability as good availability.

Data set [1] concerns Mus musculus. Description: Antihyperglycaemic activity in sc dosed db/db mouse assessed as reduction of blood glucose level by glucose oxidase method. Format: functional, organism-based. The gist of the method:
(§1)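 Male db/db mice (10–12 weeks old, blood glucose above 10 mM), group-housed, fed chow and acidified water ad libitum. Doses of 0.3–100 nmol/kg were given s.c. at 6 mL/kg in 50 mM phosphate with 0.05% Tween 80, pH 8. Tail-tip capillary blood glucose was measured by glucose oxidase at 0, 1, 2, 3, 6, 24 and 48 h. […] Values are mean ± SEM.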

Data set [2] has as its system Mus musculus. The data set can be described thus: Antiobesity activity in sc dosed db/db mouse assessed as reduction of body weight. Format: functional, organism-based.
The species named for another data set is Homo sapiens. Description: Half life in human. Format: ADME, organism-based. To be noted: in vivo.
The subject of data set [3] is Sus scrofa. Description: Clearance in Gottingen mini pig at 2 nmol/kg, iv. To be noted: in vivo. Format: ADME, organism-based. The method in brief: (§2)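 Göttingen mini-pigs received a single i.v. or s.c. dose, sized to individual body weight. Twelve blood samples were taken up to 288 h into ice-cooled EDTA tubes, then centrifuged at 4 °C. Plasma was frozen until GLP-1 analogue was measured by ELISA or LC/MS. Cl, Vz, T1/2, Tmax, MRT and F came from noncompartmental analysis.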

The test system of data set [4] is Sus scrofa. The data set can be described thus: Apparent volume of distribution in Gottingen mini pig at 2 nmol/kg, iv. Format: ADME, organism-based. To be noted: in vivo. The method in brief:
as §2

Data set [5] concerns Sus scrofa. Description: Half life in Gottingen mini pig at 2 nmol/kg, iv. In kind it is ADME, organism-based. To be noted: in vivo. The method in brief: as §2
Data set [6] relates to Sus scrofa. The data set can be described thus: Tmax in Gottingen mini pig at 2 nmol/kg, sc. Format: ADME, organism-based. To be noted: in vivo. The gist of the method:
as §2

In data set [7] the test system is Sus scrofa. The data set can be described thus: Mean residence time in Gottingen mini pig at 2 nmol/kg, sc. Format: ADME, organism-based. As to conditions: in vivo; call rule not given here. The method in brief:
as §2

In data set [8] the test system is Sus scrofa. The data set can be described thus: Bioavailability in Gottingen mini pig at 2 nmol/kg, sc. In kind it is ADME, organism-based. To be noted: in vivo. The gist of the method: as §2
Data set [9] addresses Mus musculus. The data set can be described thus: Antihyperglycaemic activity in sc dosed db/db mouse assessed as reduction of blood glucose level up to 48 hrs by glucose oxidase method. Format: functional, organism-based. The gist of the method:
as §1

The next data set addresses Albumin (Homo sapiens, UniProt P02768). Description: Binding affinity to human serum albumin at 100 uM by analytical ultracentrifugation analysis relative to liraglutide. Format: ADME. As to conditions: isolated protein. The gist of the method:
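Sedimentation-velocity analytical ultracentrifugation of 100 μM analogue with 10 μM purified monomeric HSA in PBS, pH 7.4, at 20 °C and 40 000 rpm, read at 250 nm. Free fraction Φ = c_free/(c_tot − c_HSA). Three experiments were averaged, with SD.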

Data set [10] concerns the target T1, Glucagon-like peptide 1 receptor (Homo sapiens, UniProt P43220). Description: Displacement of [125I]-GLP1 from human GLP1 receptor expressed in BHK cells after 2 hrs in absence of human serum albumin. Format: cell-based.
Data set [11] concerns the target T1, Glucagon-like peptide 1 receptor. The data set can be described thus: Displacement of [125I]-GLP1 from human GLP1 receptor expressed in BHK cells after 2 hrs in presence of 2% human serum albumin. Format: cell-based. On the technique in general: Displacement assays read how much labelled ligand stays bound in the presence of the test substance.
Data set [12] shares this target. Description: Agonist activity at human GLP1 receptor expressed in BHK cells after 3 hrs by CRE firefly luciferase reporter gene assay in absence of human serum albumin. In kind it is functional, cell-based. Background: Reporter assays use an easily measured gene product as a stand-in for the process of interest.
Data set [13] in a line: Clearance in Gottingen mini pig at 0.5 nmol/kg, iv. Format: ADME, organism-based, Sus scrofa. As to conditions: Gottingen minipig, in vivo. The method in brief:
as §2

Data set [14] in a line: Apparent volume of distribution in Gottingen mini pig at 0.5 nmol/kg, iv. As to conditions: Gottingen minipig, in vivo, read-out: Vz. Format: ADME, organism-based, Sus scrofa. The method in brief:
as §2

Data set [15] can be described thus: Half life in Gottingen mini pig at 0.5 nmol/kg, iv. In kind it is ADME, organism-based, Sus scrofa. As to conditions: Gottingen minipig, in vivo. The gist of the method: as §2
Data set [16] is described as follows: Mean residence time in Gottingen mini pig at 1 nmol/kg, sc. Format: ADME, organism-based, Sus scrofa. To be noted: Gottingen minipig, in vivo. The gist of the method: as §2
Data set [17] can be described thus: Bioavailability in Gottingen mini pig at 1 nmol/kg, sc. Format: ADME, organism-based, Sus scrofa. To be noted: Gottingen minipig, in vivo. The gist of the method: as §2

T1 sequence (P43220 whole entry): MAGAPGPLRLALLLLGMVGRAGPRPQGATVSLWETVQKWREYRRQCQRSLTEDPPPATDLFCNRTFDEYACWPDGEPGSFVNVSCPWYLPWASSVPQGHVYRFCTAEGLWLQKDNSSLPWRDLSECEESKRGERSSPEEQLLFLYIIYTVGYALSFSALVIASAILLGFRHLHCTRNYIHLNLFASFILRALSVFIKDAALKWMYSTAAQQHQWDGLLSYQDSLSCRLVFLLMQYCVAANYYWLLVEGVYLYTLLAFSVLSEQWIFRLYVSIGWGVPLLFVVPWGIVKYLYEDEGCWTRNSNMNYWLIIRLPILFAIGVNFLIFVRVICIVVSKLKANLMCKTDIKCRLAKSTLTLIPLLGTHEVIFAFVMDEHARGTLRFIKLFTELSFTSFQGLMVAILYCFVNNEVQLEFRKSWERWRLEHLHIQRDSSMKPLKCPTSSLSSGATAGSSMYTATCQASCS
Sequence of Albumin (P02768 whole entry): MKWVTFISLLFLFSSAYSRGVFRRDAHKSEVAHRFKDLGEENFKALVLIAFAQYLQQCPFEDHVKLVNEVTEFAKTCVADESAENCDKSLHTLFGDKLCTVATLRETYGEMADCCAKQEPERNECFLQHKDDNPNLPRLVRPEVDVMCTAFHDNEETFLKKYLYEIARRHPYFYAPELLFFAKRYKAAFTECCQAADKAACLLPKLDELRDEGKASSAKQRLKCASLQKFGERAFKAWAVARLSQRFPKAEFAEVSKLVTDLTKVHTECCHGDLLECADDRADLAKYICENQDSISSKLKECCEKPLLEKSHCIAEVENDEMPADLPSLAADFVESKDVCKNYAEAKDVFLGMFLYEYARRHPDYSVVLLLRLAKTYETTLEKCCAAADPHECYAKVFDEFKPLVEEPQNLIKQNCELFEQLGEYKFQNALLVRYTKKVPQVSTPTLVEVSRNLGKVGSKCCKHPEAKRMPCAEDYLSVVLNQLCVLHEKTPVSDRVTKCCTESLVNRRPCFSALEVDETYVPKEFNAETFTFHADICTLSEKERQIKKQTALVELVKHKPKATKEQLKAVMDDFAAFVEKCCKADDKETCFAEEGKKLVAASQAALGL

Turning to SEMAGLUTIDE [listing 1 of 2 here], the Activity result with Mus musculus [1] and with Mus musculus [2] was “Dose-dependent effect” in each case.

As to SEMAGLUTIDE [listing 2 of 2 here], the t1/2 in the data set filed under Homo sapiens was found to be 165 h; with Sus scrofa [5] it was 46.1 h. Also, the CL in the data set with Sus scrofa [3] was 1.6 mL/h/kg. The Vz with Sus scrofa [4] was determined as 0.1019 L/kg. Also, the time to peak (Tmax) in the data set on Sus scrofa [6] is 12 h. Further, the MRT in the data set with Sus scrofa [7] worked out at 63.6 h. In the data set on Sus scrofa [8], this molecule came in with an F of 94%. Also, the EC50 at Mus musculus [9] is < 2 nmol/kg.

`CC[C@H](C)[C@H](NC(=O)[C@H](Cc1ccccc1)NC(=O)[C@H](CCC(=O)O)NC(=O)[C@H](CCCCNC(=O)COCCOCCNC(=O)COCCOCCNC(=O)CC[C@H](NC(=O)CCCCCCCCCCCCCCCCC(=O)O)C(=O)O)NC(=O)[C@H](C)NC(=O)[C@H](C)NC(=O)[C@H](CCC(N)=O)NC(=O)CNC(=O)[C@H](CCC(=O)O)NC(=O)[C@H](CC(C)C)NC(=O)[C@H](Cc1ccc(O)cc1)NC(=O)[C@H](CO)NC(=O)[C@H](CO)NC(=O)[C@@H](NC(=O)[C@H](CC(=O)O)NC(=O)[C@H](CO)NC(=O)[C@@H](NC(=O)[C@H](Cc1ccccc1)NC(=O)[C@@H](NC(=O)CNC(=O)[C@H](CCC(=O)O)NC(=O)[C@H](C)NC(=O)[C@@H](N)Cc1c[nH]cn1)[C@@H](C)O)[C@@H](C)O)C(C)C)C(=O)N[C@@H](C)C(=O)N[C@@H](Cc1c[nH]c2ccccc12)C(=O)N[C@@H](CC(C)C)C(=O)N[C@H](C(=O)N[C@@H](CCCNC(=N)N)C(=O)NCC(=O)N[C@@H](CCCNC(=N)N)C(=O)NCC(=O)O)C(C)C`: the Activity result at Albumin is recorded as “Not Active”.

With `CCCCCCCCCCCCCCCC(=O)N[C@@H](CCC(=O)NCCOCCOCC(=O)NCCOCCOCC(=O)NCCOCCOCC(=O)NCCCC[C@H](NC(=O)[C@H](C)NC(=O)[C@H](C)NC(=O)[C@H](CCC(N)=O)NC(=O)CNC(=O)[C@H](CCC(=O)O)NC(=O)[C@H](CC(C)C)NC(=O)[C@H](Cc1ccc(O)cc1)NC(=O)[C@H](CO)NC(=O)[C@H](CO)NC(=O)[C@@H](NC(=O)[C@H](CC(=O)O)NC(=O)[C@H](CO)NC(=O)[C@@H](NC(=O)[C@H](Cc1ccccc1)NC(=O)[C@@H](NC(=O)CNC(=O)[C@H](CCC(=O)O)NC(=O)C(C)(C)NC(=O)[C@@H](N)Cc1c[nH]cn1)[C@@H](C)O)[C@@H](C)O)C(C)C)C(=O)N[C@@H](CCC(=O)O)C(=O)N[C@@H](Cc1ccccc1)C(=O)N[C@H](C(=O)N[C@@H](C)C(=O)N[C@@H](Cc1c[nH]c2ccccc12)C(=O)N[C@@H](CC(C)C)C(=O)N[C@H](C(=O)N[C@@H](CCCNC(=N)N)C(=O)NCC(=O)N[C@@H](CCCNC(=N)N)C(=O)NCC(=O)O)C(C)C)[C@@H](C)CC)C(=O)O`, the IC50 was found to be 0.03 nM in data set [10] (bhk) and 0.22 nM in [11] (bhk). For the same molecule, the EC50 in data set [12] (bhk) was 0.0043 nM.

In the case of `CC[C@H](C)[C@H](NC(=O)[C@H](Cc1ccccc1)NC(=O)[C@H](CCC(=O)O)NC(=O)[C@H](CCCCN)NC(=O)[C@H](C)NC(=O)[C@H](C)NC(=O)[C@H](CCC(N)=O)NC(=O)CNC(=O)[C@H](CCC(=O)O)NC(=O)[C@H](CC(C)C)NC(=O)[C@H](Cc1ccc(O)cc1)NC(=O)[C@H](CO)NC(=O)[C@H](CO)NC(=O)[C@H](CCCCNC(=O)COCCOCCNC(=O)COCCOCCNC(=O)CC[C@H](NC(=O)CCCCCCCCCCCCCCCCC(=O)O)C(=O)O)NC(=O)[C@H](CC(=O)O)NC(=O)[C@H](CO)NC(=O)[C@@H](NC(=O)[C@H](Cc1ccccc1)NC(=O)[C@@H](NC(=O)CNC(=O)[C@H](CCC(=O)O)NC(=O)C(C)(C)NC(=O)[C@@H](N)Cc1c[nH]cn1)[C@@H](C)O)[C@@H](C)O)C(=O)N[C@@H](C)C(=O)N[C@@H](Cc1c[nH]c2ccccc12)C(=O)N[C@@H](CC(C)C)C(=O)N[C@H](C(=O)N[C@@H](CCCCN)C(=O)NCC(=O)N[C@@H](CCCNC(=N)N)C(=O)NCC(=O)O)C(C)C`, the half-inhibitory concentration (IC50) in data set [10] came out at 0.5 nM; in data set [11], 25.5 nM. The molecule also registered an EC50 in data set [12] of 0.0099 nM.

In data set [13], `CCCCCCCCCCCCCCCC(=O)N[C@@H](CCC(=O)NCCCC[C@H](NC(=O)[C@H](C)NC(=O)[C@H](C)NC(=O)[C@H](CCC(N)=O)NC(=O)CNC(=O)[C@H](CCC(=O)O)NC(=O)[C@H](CC(C)C)NC(=O)[C@H](Cc1ccc(O)cc1)NC(=O)[C@H](CO)NC(=O)[C@H](CO)NC(=O)[C@@H](NC(=O)[C@H](CC(=O)O)NC(=O)[C@H](CO)NC(=O)[C@@H](NC(=O)[C@H](Cc1ccccc1)NC(=O)[C@@H](NC(=O)CNC(=O)[C@H](CCC(=O)O)NC(=O)[C@H](C)NC(=O)[C@@H](N)Cc1cnc[nH]1)[C@@H](C)O)[C@@H](C)O)C(C)C)C(=O)N[C@@H](CCC(=O)O)C(=O)N[C@@H](Cc1ccccc1)C(=O)N[C@H](C(=O)N[C@@H](C)C(=O)N[C@@H](Cc1c[nH]c2ccccc12)C(=O)N[C@@H](CC(C)C)C(=O)N[C@H](C(=O)N[C@@H](CCCNC(=N)N)C(=O)NCC(=O)N[C@@H](CCCNC(=N)N)C(=O)NCC(=O)O)C(C)C)[C@@H](C)CC)C(=O)O` [LIRAGLUTIDE] showed a clearance of 3.8 mL/h/kg. Also, in data set [14], the Vd came out at 0.0674 L/kg. Also, in data set [15], the half-life was 12.4 h. In data set [16], this molecule returned an MRT of 23 h. For the same molecule, the bioavailability in [17] came out at 66%.

Turning to `CC[C@H](C)[C@H](NC(=O)[C@H](Cc1ccccc1)NC(=O)[C@H](CCC(=O)O)NC(=O)[C@H](CCCCNC(=O)COCCOCCNC(=O)COCCOCCNC(=O)CC[C@H](NC(=O)CCCCCCCCCCCCC(=O)O)C(=O)O)NC(=O)[C@H](C)NC(=O)[C@H](C)NC(=O)[C@H](CCC(N)=O)NC(=O)CNC(=O)[C@H](CCC(=O)O)NC(=O)[C@H](CC(C)C)NC(=O)[C@H](Cc1ccc(O)cc1)NC(=O)[C@H](CO)NC(=O)[C@H](CO)NC(=O)[C@@H](NC(=O)[C@H](CC(=O)O)NC(=O)[C@H](CO)NC(=O)[C@@H](NC(=O)[C@H](Cc1ccccc1)NC(=O)[C@@H](NC(=O)CNC(=O)[C@H](CCC(=O)O)NC(=O)C(C)(C)NC(=O)[C@@H](N)Cc1c[nH]cn1)[C@@H](C)O)[C@@H](C)O)C(C)C)C(=O)N[C@@H](C)C(=O)N[C@@H](Cc1c[nH]c2ccccc12)C(=O)N[C@@H](CC(C)C)C(=O)N[C@H](C(=O)N[C@@H](CCCNC(=N)N)C(=O)NCC(=O)N[C@@H](CCCNC(=N)N)C(=O)NCC(=O)O)C(C)C`, the half-inhibitory concentration (IC50) in [10] was determined as 2.65 nM; in data set [11], 8.87 nM. In data set [12], this molecule came in with an EC50 of 0.0157 nM.
